Data on five compounds can be found in ChEMBL document CHEMBL4373706, “Discovery of Inhibitors of Aurora/PLK Targets as Anticancer Agents” (J Med Chem, 2019).

As a reminder, the IC50 is the concentration that gives 50% inhibition. Low readings indicate greater potency, high ones weaker potency.

In test [1] the test system is Calu-6. Put plainly: Antiproliferative activity against human Calu6 cells measured after 48 hrs by MTT assay. Format: functional, cell-based. Put shortly:
(§1)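 Cells were exposed to a range of compound concentrations for 48 h. MTT reagent was then added and absorbance read at 490 nm. Viability was normalized to vehicle control set as 100%, from n = 3 independent experiments, and IC50 was taken from the dose–response curves.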
In general terms: Tetrazolium assays rely on reduction of a dye to a coloured formazan, in cell work by metabolically active cells.

The test system of test [2] is HCT-116. Kind of test: Antiproliferative activity against human HCT116 cells measured after 48 hrs by MTT assay. It is filed as functional, cell-based. An outline of the steps: as §1
Test [3] deals with MCF7. Put plainly: Antiproliferative activity against human MCF7 cells measured after 48 hrs by MTT assay. It is filed as functional, cell-based. Put shortly:
as §1

Test [4] deals with A549. Kind of test: Antiproliferative activity against human A549 cells measured after 48 hrs by MTT assay. Format: functional, cell-based. An outline of the steps: as §1
Test [5] relates to HCT-116. Kind of test: Induction of apoptosis in human HCT116 cells assessed as increase in apoptotic index at 1 to 10 uM measured after 48 hrs by Annexin V-FITC/propidium iodide staining-based flow cytometry. It is filed as functional, cell-based. For orientation: Flow cytometry measures light scatter and fluorescence of single cells or particles in a stream.
Test [6] concerns HCT-116. Put plainly: Inhibition of colony formation in human HCT116 cells at 10 uM incubated for 48 hrs followed by supplemented with fresh medium every 3 days for 2 weeks by crystal violet staining-based assay. Format: functional, cell-based.
For test [7], the system named is HCT-116. Kind of test: Antiproliferative activity against human HCT116 cells measured after 96 hrs by Brdu incorporation-based ELISA. It is filed as functional, cell-based. Conditions: HCT-116, 96 h. For orientation: ELISA stands for enzyme-linked immunosorbent assay.
For test [8], the system named is HCT-116. Put plainly: Antitumor activity against human HCT116 cells xenografted in BALB/c mouse assessed as survival rate at 10 mg/kg, iv administered every 3 days for 60 days relative to control. It is filed as functional. Particulars: HCT-116, iv.

Activity calls are given as the source filed them. The rule behind the calls is not given here.

Take `COc1ccc(C(=O)Nc2ccc3cc(C(=O)NC4CC4)ccc3c2)cc1`: the outcome in test [1], in test [2], in test [3] and in test [4] was Active.
`O=C(Nc1ccc2cc(C(=O)NC3CCCCC3)ccc2c1)c1ccc(F)cc1`: the result in test [1], in test [2], in test [3] and in test [4] was Active.
As for `CC[C@@H]1C(=O)N(C)c2cnc(Nc3ccc(C(=O)NC4CCN(C)CC4)cc3OC)nc2N1C1CCCC1`, the result in test [5] was Active. For the same compound, the inhibition result in test [6] was “inactive”.
With `COc1cc(Nc2ncc3c(n2)-c2ccc(Cl)cc2C(c2c(F)cccc2OC)=NC3)ccc1C(=O)O` [ALISERTIB], the outcome in test [5] was Active. In addition, in test [6], the inhibition result was “inactive”. The compound further registered a half-maximal inhibitory concentration (IC50) in test [7] of 32 µM.
Regarding `O=c1[nH]cc(F)c(=O)[nH]1` [FLUOROURACIL], the survival at 10 mg/kg in test [8] worked out at 30%.
